The test system of data set [1] is Microsporum canis. The data set can be described thus: Antifungal activity against Microsporum canis infected in guinea pig dermatophytosis model assessed as colony count per specimen at 20 mg/kg/day, po administered 12 days measured after 14 days. The format is functional. The method, boiled down: (§1)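 Female guinea pigs (418 to 482 g) were inoculated on shaved skin with M. canis clinical-isolate microconidia at about 8 × 10⁵ conidia/ml. Oral solution was given by gavage at 20 mg/kg/day on days 3 to 14; controls were untreated (n = 8 per group). Skin scrapings were cultured on SAB with cycloheximide/chloramphenicol for 28 days and CFU per specimen counted. Groups were compared by Wilcoxon two-sample test.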

The nature of data set [2]: Drug level in guinea pig whole blood at 20 mg/kg/day, po after 3 hrs. The note with it: read-out: Drug uptake. Details: route oral. The format is ADME, organism-based, Cavia porcellus. The method, boiled down:
(§2)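 Day 14: three infected guinea pigs received the twelfth 20 mg/kg oral gavage dose. Whole blood was drawn from the eye vein hourly from 1 h. 3-mm full-thickness punch biopsies were taken hourly from the lesion margin over 3 h. Blood was precipitated with acetonitrile. Biopsies were extracted 6 h in acetonitrile-ammonium phosphate with freeze-thaw cycles. Total drug was measured by isocratic RP-18 HPLC (LLOQ 0.2 μg/ml).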

Data set [3] deals with Microsporum distortum. The data set is described as follows: Antimicrobial activity against Microsporum distortum. The format is functional.
The nature of data set [4]: Drug level in guinea pig skin biopsy specimen at 20 mg/kg/day, po after 3 hrs. Details: route oral. The format is ADME, organism-based, Cavia porcellus, Zone of skin. As to conditions: read-out: Drug uptake. Summed up: as §2
Data set [5] has as its system Microsporum audouinii. The data set can be described thus: Antimicrobial activity against Microsporum audouinii. The format is functional.
The test system of data set [6] is Microsporum canis. The data set can be described thus: Antimicrobial activity against Microsporum canis. The format is functional. The method, boiled down:
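MIC was determined by CLSI M38-A broth dilution, modified to use 10⁵ CFU/ml inoculum and 10 days incubation at 25°C. The organism was a clinical M. canis isolate, tested in triplicate.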

The subject of data set [7] is Nannizzia nana. The data set can be described thus: Antimicrobial activity against Microsporum nanum. The format is functional.
Data set [8] relates to Microsporum canis. The data set is described as follows: Antifungal activity against Microsporum canis infected in guinea pig dermatophytosis model assessed as colony count per specimen at 20 mg/kg/day, po after 3 days. The format is functional. The method, boiled down:
as §1

Data set [9] deals with Microsporum canis. The data set can be described thus: Antifungal activity against Microsporum canis infected in guinea pig dermatophytosis model assessed as colony count per specimen at 20 mg/kg/day, po administered 12 days measured after 17 days. The format is functional. Summed up:
as §1

The nature of data set [10]: Cmax in guinea pig interstitial fluid at 20 mg/kg/day, po after 3 hrs. The format is ADME, organism-based, Cavia porcellus. Set-up: dose 20 mg/kg/day, route oral. The method, boiled down:
(§3)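 Day 14: the first three treated guinea pigs, infected and dosed as above, were studied under anesthesia. Dermal microdialysis catheters were placed in normal and inoculated skin and perfused with isotonic NaCl at 1 μl/min. Probes were calibrated beforehand by retrodialysis (5 and 10 μg/ml). Dialysates were collected every 30 min for 3 h after the twelfth 20 mg/kg oral dose. Unbound level = 100 × C_dialysate/RR, by isocratic RP-18 HPLC.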

Data set [11] relates to Paraphyton cookei. The data set is described as follows: Antimicrobial activity against Microsporum cookei. The format is functional.
In data set [12] the test system is Nannizzia gypsea. The data set can be described thus: Antimicrobial activity against Microsporum gypseum. The format is functional.
Data set [13] is described as follows: Cmin in guinea pig skin biopsy specimen at 20 mg/kg/day, po after 3 hrs. The format is ADME, organism-based, Cavia porcellus, Zone of skin. Details: route oral. The note with it: read-out: Cmin. The method, boiled down:
as §2

A short description of data set [14]: Drug level in guinea pig interstitial fluid at 20 mg/kg/day, po after 3 hrs. As to conditions: read-out: Drug uptake. Details: route oral. The format is ADME, organism-based, Cavia porcellus. The method, boiled down: as §3
The nature of data set [15]: Cmax in guinea pig skin at 20 mg/kg/day, po after 3 hrs. The format is ADME, organism-based, Cavia porcellus, Zone of skin. Details: dose 20 mg/kg/day, route oral. Summed up: as §2
Data set [16] can be described thus: Cmax in guinea pig whole blood at 20 mg/kg/day, po after 3 hrs. The format is ADME, organism-based, Cavia porcellus. Set-up: dose 20 mg/kg/day, route oral. The method, boiled down:
as §2

The nature of data set [17]: Cmin in guinea pig whole blood at 20 mg/kg/day, po after 3 hrs. The format is ADME, organism-based, Cavia porcellus. Details: route oral. As to conditions: read-out: Cmin. Summed up: as §2
Data set [18] deals with Microsporum canis. The data set can be described thus: Antifungal activity against Microsporum canis infected in guinea pig dermatophytosis model assessed as colony count per specimen at 20 mg/kg/day, po after 7 days. The format is functional. Summed up:
as §1

Data set [19] can be described thus: Cmax in guinea pig skin biopsy specimen at 20 mg/kg/day, po after 3 hrs. The format is ADME, organism-based, Cavia porcellus, Zone of skin. Details: dose 20 mg/kg/day, route oral. Summed up: as §2

≈ marks a conversion by molar mass, not a printed value.

Regarding `C[C@@H](c1ncncc1F)[C@](O)(Cn1cncn1)c1ccc(F)cc1F` [VORICONAZOLE], the Activity in data set [1] is recorded as 0.3; in data set [8] it was 6.4; in data set [9] it was 0.2; in data set [18] it was 4.1. Besides, the concentration at 3 h is 6300 ng/mL in [2]; 18300 ng/g in [4]; 9100 ng/g in data set [13]; 1400 ng/mL in [14]; 4000 ng/mL in [17]. The MIC in [3] was determined as 0.01 µg/mL (≈ 0.0286 µM); in [5], 0.01 µg/mL (≈ 0.0286 µM); in data set [6], 0.25 µg/mL (≈ 0.716 µM); in data set [7], 0.01 µg/mL (≈ 0.0286 µM); in [11], 0.01 µg/mL (≈ 0.0286 µM); in data set [12] it was 0.01 µg/mL (≈ 0.0286 µM). The Cmax was 2000 ng/mL in [10], 28100 ng/g in data set [15], 7700 ng/mL in data set [16] and 35900 ng/g in [19].

These data come from ChEMBL document CHEMBL1143407, “In vivo efficacy and pharmacokinetics of voriconazole in an animal model of dermatophytosis” (Antimicrob Agents Chemother, 2007).
